Measured values taken from ChEMBL document CHEMBL2086276, “Synthesis and evaluation of mutual prodrugs of ibuprofen with menthol, thymol and eugenol” (Eur J Med Chem, 2012).

Columns and labels:
Rattus norvegicus [1] = assay: Antiinflammatory activity in po dosed Wistar rat assessed as inhibition of carrageenan-induced paw edema at dose molecularly equivalent to ibuprofen administered 30 mins prior to carrageenan challenge measured after 2 hrs; assay type: functional
[2] = Half life of the compound in phosphate buffer at pH 7.4; assay type: physicochemical
Method in brief: (§1)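 Hydrolysis at 37 °C in sealed screw-cap vials in a water bath; pH 1.2 HCl, pH 7.4 phosphate or pH 10.0 NaOH buffer, 20 mM total buffer, ionic strength held at 0.5 M with KCl. Sampled at 15, 30, 60, 120, 240 min; ester and ibuprofen quantified by HPLC. Pseudo-first-order Kobs = 2.303/t·log(a/(a−x)); t1/2 = 0.693/Kobs.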

[3] = Octanol-buffer partition coefficient, log P of the compound by HPLC analysis; assay type: physicochemical
Method in brief: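 100 mg compound in 10 mL aqueous phase plus 10 mL octanol, shaken 1 h, left 2 h at 25 °C. Each phase quantified by HPLC: C18 column, […], 1.0 mL/min, UV 254 nm. Partition coefficient = organic-phase over aqueous-phase concentration; also computed in silico.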

Rattus norvegicus [4] = assay: Antiinflammatory activity in po dosed Wistar rat assessed as inhibition of carrageenan-induced paw edema at dose molecularly equivalent to ibuprofen administered 30 mins prior to carrageenan challenge measured after 1 hr; assay type: functional
[5] = Half life of the compound in NaOH buffer at pH 10 by HPLC analysis; assay type: physicochemical; method in brief: as §1
Rattus norvegicus [6] = assay: Antiinflammatory activity in po dosed Wistar rat assessed as inhibition of carrageenan-induced paw edema at dose molecularly equivalent to ibuprofen administered 30 mins prior to carrageenan challenge measured after 4 hrs; assay type: functional
Rattus norvegicus [7] = assay: Antiinflammatory activity in po dosed Wistar rat assessed as inhibition of carrageenan-induced paw edema at dose molecularly equivalent to ibuprofen administered 30 mins prior to carrageenan challenge measured after 6 hrs; assay type: functional
Rattus norvegicus [8] = assay: Gastrotoxicity in 24 hrs fasted po dosed Wistar rat assessed as ulcer index at dose molecularly equivalent to ibuprofen after 6 hrs; assay type: toxicity, organism-based; settings: in vivo
Method in brief: (§2)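 Rats fasted 24 h, then dosed orally as suspension in 0.5% acacia, 150 mg/kg ibuprofen or molar equivalent of prodrug; n = 6 per group. Killed 6 h after dosing, food and water then ad libitum. Stomach opened, rinsed with 5 mL saline, inspected under magnifier, ulcers scored by severity; ulcer index is the group mean, ± SEM.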

Rattus norvegicus [9] = assay: Antiinflammatory activity in po dosed Wistar rat assessed as inhibition of carrageenan-induced paw edema at dose molecularly equivalent to ibuprofen administered 30 mins prior to carrageenan challenge measured after 5 hrs; assay type: functional
[10] = Chemical stability of the compound assessed as hydrolysis in HCl buffer at pH 1.2 by HPLC analysis; assay type: physicochemical; method in brief: as §1
Rattus norvegicus [11] = assay: Antiinflammatory activity in po dosed Wistar rat assessed as inhibition of carrageenan-induced paw edema at dose molecularly equivalent to ibuprofen administered 30 mins prior to carrageenan challenge measured after 3 hrs; assay type: functional
Rattus norvegicus [12] = assay: Antiinflammatory activity in Wistar rat model assessed as inhibition of carrageenan-induced paw edema at 20 mg/kg, po administered 30 mins prior to carrageenan challenge measured after 5 hrs; assay type: functional
Rattus norvegicus [13] = assay: Antiinflammatory activity in Wistar rat model assessed as inhibition of carrageenan-induced paw edema at 20 mg/kg, po administered 30 mins prior to carrageenan challenge measured after 2 hrs; assay type: functional
Rattus norvegicus [14] = assay: Gastrotoxicity in 24 hrs fasted Wistar rat assessed as ulcer index at 150 mg/kg, po after 6 hrs; assay type: toxicity, organism-based; design: dose 150 mg/kg, route oral; settings: in vivo; method in brief: as §2
Rattus norvegicus [15] = assay: Antiinflammatory activity in Wistar rat model assessed as inhibition of carrageenan-induced paw edema at 20 mg/kg, po administered 30 mins prior to carrageenan challenge measured after 3 hrs; assay type: functional
Rattus norvegicus [16] = assay: Antiinflammatory activity in Wistar rat model assessed as inhibition of carrageenan-induced paw edema at 20 mg/kg, po administered 30 mins prior to carrageenan challenge measured after 1 hr; assay type: functional
Rattus norvegicus [17] = assay: Antiinflammatory activity in Wistar rat model assessed as inhibition of carrageenan-induced paw edema at 20 mg/kg, po administered 30 mins prior to carrageenan challenge measured after 6 hrs; assay type: functional
Rattus norvegicus [18] = assay: Antiinflammatory activity in Wistar rat model assessed as inhibition of carrageenan-induced paw edema at 20 mg/kg, po administered 30 mins prior to carrageenan challenge measured after 4 hrs; assay type: functional

half-life [2] [h] | logP [3] | half-life [5] [h] | Stability [10] | Compound | inhibition (INH) (Rattus norvegicus [1]) [%] | inhibition (INH) (Rattus norvegicus [4]) [%] | inhibition (INH) (Rattus norvegicus [6]) [%] | inhibition (INH) (Rattus norvegicus [7]) [%] | UI (Rattus norvegicus [8]) | inhibition (INH) (Rattus norvegicus [9]) [%] | inhibition (INH) (Rattus norvegicus [11]) [%] | inhibition in vivo at 20 mg/kg (Rattus norvegicus [12]) [%] | inhibition in vivo at 20 mg/kg (Rattus norvegicus [13]) [%] | UI (Rattus norvegicus [14]) | inhibition in vivo at 20 mg/kg (Rattus norvegicus [15]) [%] | inhibition in vivo at 20 mg/kg (Rattus norvegicus [16]) [%] | inhibition in vivo at 20 mg/kg (Rattus norvegicus [17]) [%] | inhibition in vivo at 20 mg/kg (Rattus norvegicus [18]) [%]
6.01 | 6.69 | 2.72 | Stable | CC(C)Cc1ccc(C(C)C(=O)OC2CC(C)CCC2C(C)C)cc1 (stereo unspecified) | 34.08 | 31.58 | 55 | 66.84 | 0.91 | 64.01 | 48.49 | – | – | – | – | – | – | –
5.19 | 6.27 | 2.42 | Stable | Cc1ccc(C(C)C)c(OC(=O)C(C)c2ccc(CC(C)C)cc2)c1 (racemic) | 32.52 | 29.36 | 55.17 | 64.01 | 0.83 | 61.5 | 47.63 | – | – | – | – | – | – | –
2.84 | 5.63 | 1.34 | Stable | C=CCc1ccc(OC(=O)C(C)c2ccc(CC(C)C)cc2)c(OC)c1 (racemic) | 31.43 | 27.93 | 55.26 | 60.33 | 1.08 | 56.17 | 48.06 | – | – | – | – | – | – | –

Compound | half-life [2] [h] | logP [3] | half-life [5] [h] | Stability [10] | inhibition (INH) (Rattus norvegicus [1]) [%] | inhibition (INH) (Rattus norvegicus [4]) [%] | inhibition (INH) (Rattus norvegicus [6]) [%] | inhibition (INH) (Rattus norvegicus [7]) [%] | UI (Rattus norvegicus [8]) | inhibition (INH) (Rattus norvegicus [9]) [%] | inhibition (INH) (Rattus norvegicus [11]) [%] | inhibition in vivo at 20 mg/kg (Rattus norvegicus [12]) [%] | inhibition in vivo at 20 mg/kg (Rattus norvegicus [13]) [%] | UI (Rattus norvegicus [14]) | inhibition in vivo at 20 mg/kg (Rattus norvegicus [15]) [%] | inhibition in vivo at 20 mg/kg (Rattus norvegicus [16]) [%] | inhibition in vivo at 20 mg/kg (Rattus norvegicus [17]) [%] | inhibition in vivo at 20 mg/kg (Rattus norvegicus [18]) [%]
CC(C)Cc1ccc(C(C)C(=O)O)cc1 (racemic) [IBUPROFEN] | – | 3.71 | – | – | – | – | – | – | – | – | – | 46.8 | 22.1 | 2.41 | 40.9 | 18.3 | 47.6 | 44
